One experiment concerns SK-BR-3. As to the kind of experiment: Antiproliferative activity against human SK-BR-3 cells. Type of experiment: functional, cell-based. An outline of the steps:
(§1)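 Antiproliferative assay in SkBr3 (Her2-overexpressing breast) and PC3-MM2 (androgen-independent prostate) cancer cells. IC50 in μM given as mean ± standard deviation of at least two separate experiments, each run in triplicate.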

A short description of experiment [1]: Antiproliferative activity against human PC3MM2 cells. Type of experiment: functional, cell-based. The procedure, abridged:
as §1

The target in experiment [2] is T1, Heat shock protein HSP90 (Homo sapiens) (UniProt P07900+P08238). As to the kind of experiment: Induction of HSP90-mediated HSF1 expression in human PC3MM2 cells at 10 uM after 24 hrs by Western blot analysis. Type of experiment: cell-based. An outline of the steps: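 PC3-MM2 cells exposed to 10 μM of each compound for 24 h. HSF1 measured by Western blot relative to β-actin.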

Experiment [3] has as its target T1, Heat shock protein HSP90 (Homo sapiens). As to the kind of experiment: Inhibition of Hsp90 in human PC3MM2 cells assessed as downregulation of Her2 at 100 uM after 24 hrs by Western blot analysis. Type of experiment: cell-based.
For experiment [4] the target is unchanged. Kind of experiment: Inhibition of Hsp90 in human PC3MM2 cells assessed as downregulation of Akt at 100 uM after 24 hrs by Western blot analysis. Type of experiment: cell-based.
For experiment [5] the target is unchanged. Kind of experiment: Inhibition of Hsp90 in human PC3MM2 cells assessed as downregulation of Raf1 at 100 uM after 24 hrs by Western blot analysis. Type of experiment: cell-based. In general terms: Immunoblotting shows a protein as a band on a membrane.
The species entered for experiment [6] is Homo sapiens. Kind of experiment: Inhibition of Hsp90alpha/Aha1 interaction in human PC3MM2 cells assessed as remaining Hsp90alpha/Aha complex levels at 100 uM after 24 hrs by Western blot analysis (reference value: 98 to 100 %). Type of experiment: cell-based.
The species named for the next experiment is Rattus norvegicus. As to the kind of experiment: Neuroprotective activity in rat 50B11 cells assessed as maximal respiratory capacity at 5 uM after 24 hrs in presence of oligomycin/FCCP/rotenon/antimycin by extracellular flux analysis.
Experiment [7] deals with T1, Heat shock protein HSP90 (Homo sapiens). Kind of experiment: Inhibition of Hsp90 in human PC3MM2 cells assessed as downregulation of Her2 at 0.5 to 3 times IC50 after 24 hrs by Western blot analysis. Type of experiment: cell-based. The procedure, abridged:
(§2)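 PC3-MM2 cells treated 24 h at a high (3 × IC50) and a low (0.5 × IC50) concentration. Hsp90 client protein levels measured by Western blot with actin as loading control.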

For experiment [8] the target is unchanged. Kind of experiment: Inhibition of Hsp90 in human PC3MM2 cells assessed as suppression of firefly luciferase rematuration at 0.02 to 20 uM incubated for 1 hr by luciferase reporter gene assay. The experiment is classed as cell-based. The procedure, abridged: (§3)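 Hsp90-dependent refolding of thermally denatured firefly luciferase in PC3-MM2 cells. Compounds tested from 0.02 to 20 μM.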
In general terms: Reporter assays use an easily measured gene product as a stand-in for the process of interest.

The target is the same in experiment [9]. As to the kind of experiment: Inhibition of Hsp90 in human PC3MM2 cells assessed as downregulation of Akt at 0.5 to 3 times IC50 after 24 hrs by Western blot analysis. Type of experiment: cell-based. The procedure, abridged:
as §2

For experiment [10] the target is unchanged. As to the kind of experiment: Inhibition of Hsp90 in human PC3MM2 cells assessed as downregulation of Raf1 at 0.5 to 3 times IC50 after 24 hrs by Western blot analysis. Type of experiment: cell-based. An outline of the steps:
as §2

For experiment [11] the target is unchanged. Kind of experiment: Induction of Hsp90 in human PC3MM2 cells at 0.5 to 3 times IC50 after 24 hrs by Western blot analysis. Type of experiment: cell-based. The procedure, abridged: as §2
The species named for experiment [12] is Homo sapiens. Kind of experiment: Inhibition of Hsp90alpha/Aha1 interaction in human PC3MM2 cells assessed as remaining Hsp90alpha/Aha complex levels at 35 uM after 24 hrs by Western blot analysis (reference value: 98 to 100 %). The experiment is classed as cell-based.
The species named for experiment [13] is Homo sapiens. Kind of experiment: Inhibition of Hsp90alpha/Aha1 interaction in human PC3MM2 cells assessed as remaining Hsp90alpha/Aha complex levels at 50 uM after 24 hrs by Western blot analysis (reference value: 98 to 100 %). Type of experiment: cell-based.
Experiment [14] addresses T1, Heat shock protein HSP90 (Homo sapiens). As to the kind of experiment: Effect on Hsp90 in human PC3MM2 cells assessed as stimulation of firefly luciferase rematuration at 0.02 to 20 uM incubated for 1 hr by luciferase reporter gene assay. The experiment is classed as cell-based. The procedure, abridged: as §3

As a reminder, the IC50 is the concentration at which inhibition is half-maximal. Read a low IC50 as greater potency.

Calls of active or inactive are those of the source. The rule behind the calls is not given here.

For `CO[C@@H]1[C@@H](O)[C@@H](O)[C@H](Oc2ccc3cc(NC(=O)C4CCC4)c(=O)oc3c2C)OC1(C)C`, the figures for the IC50 (in the experiment on SK-BR-3; in experiment [1]) were 220 µM and 284 µM, respectively. The fold change (FC) in [2] amounted to 4. Also, the inhibition result in experiment [3], in experiment [4] and in [5] was “inactive” in each case. Besides, the remaining Hsp90alpha/Aha1 complex level in the experiment filed under Homo sapiens [6] came to 54%. Also, the outcome in the experiment filed under Rattus norvegicus was Active.
In the case of `CCCCCCC(=O)Nc1cc2ccc(O[C@@H]3OC(C)(C)[C@H](OC)[C@@H](O)[C@H]3O)c(C)c2oc1=O`, in experiment [7], the “Her2 downregulation (active/inactive call)” value was “Active”. In addition, the IC50 in the experiment with SK-BR-3 came out at 58.3 µM; in experiment [1], 34.7 µM. For the same compound, in [8], the inhibition entry is “Active”. Also, the fold change (FC) in experiment [2] was determined as 0.6. Also, the “Akt downregulation (active/not active)” value in [9] is “Active”. The “Raf1 downregulation (active/not active)” value in experiment [10] was “Active”. For the same compound, the result in experiment [11] was inactive. Also, the Activity in the experiment listed under Homo sapiens [12] stood at 38%. Moreover, the result in the experiment listed under Rattus norvegicus was Active.
Consider `CO[C@@H]1[C@@H](O)[C@@H](O)[C@H](Oc2ccc3cc(NC(=O)C4CCCCC4)c(=O)oc3c2C)OC1(C)C`, for which the “Her2 downregulation (active/inactive call)” value in experiment [7] is “Active”. The IC50 was 46.8 µM in the experiment on SK-BR-3 and 54.6 µM in experiment [1]. The inhibition entry in [8] is “Active”. Besides, the fold change (FC) in experiment [2] is 1. Moreover, the “Akt downregulation (active/not active)” value in [9] is “Active”. The “Raf1 downregulation (active/not active)” value in experiment [10] was “Active”. Besides, the result in [11] was inactive. Also, the Activity in the experiment filed under Homo sapiens [13] is 22%. Moreover, the outcome in the experiment listed under Rattus norvegicus was Active.
As to `CCCCC(=O)Nc1cc2ccc(O[C@@H]3OC(C)(C)[C@H](OC)[C@@H](O)[C@H]3O)c(C)c2oc1=O`, the half-maximal inhibitory concentration (IC50) with SK-BR-3 worked out at 118 µM; in [1], 317 µM. Further, the result (in experiment [14]; in the experiment listed under Rattus norvegicus) was Active. Besides, the inhibition result in experiment [8], in [3], in [4] and in experiment [5] was “inactive” in each case. Further, the fold change (FC) in [2] came out at 1.5. In the experiment listed under Homo sapiens [6], the remaining Hsp90alpha/Aha1 complex level stood at 72%.
As to `CO[C@@H]1[C@@H](O)[C@@H](O)[C@H](Oc2ccc3cc(NC(C)=O)c(=O)oc3c2C)OC1(C)C`, the IC50 with SK-BR-3 is over 900 µM; in [1] it was over 500 µM. For the same compound, the outcome (in [14]; in the experiment filed under Rattus norvegicus) was Active. Besides, the inhibition result in experiment [8] was “inactive”. For the same compound, the fold change (FC) in experiment [2] was in the range of 2 to 3.7. Moreover, the remaining Hsp90alpha/Aha1 complex level in the experiment listed under Homo sapiens [6] was in the range of 68 to 70%.
With `CCCCCC(=O)Nc1cc2ccc(O[C@@H]3OC(C)(C)[C@H](OC)[C@@H](O)[C@H]3O)c(C)c2oc1=O`, the “Her2 downregulation (active/inactive call)” value in experiment [7] is “Active”. For the same compound, the half-maximal inhibitory concentration (IC50) was determined as 84 µM with SK-BR-3 and 53.7 µM in experiment [1]. In addition, the inhibition result in [8] was “Active”. In addition, in experiment [2], the fold change (FC) was found to be 0.6. Also, in experiment [9], the “Akt downregulation (active/not active)” value is “Active”. Besides, the “Raf1 downregulation (active/not active)” value in experiment [10] is “Active”. In [11], the result was inactive. Further, the Activity in the experiment filed under Homo sapiens [13] stood at 46%. Moreover, the outcome in the experiment listed under Rattus norvegicus was Active.
Take `CO[C@@H]1[C@@H](O)[C@@H](O)[C@H](Oc2ccc3cc(NC(=O)C4CCCC4)c(=O)oc3c2C)OC1(C)C`: in [7], the “Her2 downregulation (active/inactive call)” value was “Active”. Moreover, the IC50 in the experiment on SK-BR-3 is 67 µM; in [1] it was 144 µM. For the same compound, the inhibition entry in experiment [8] is “Active”. For the same compound, the fold change (FC) in experiment [2] was 2. Besides, the “Akt downregulation (active/not active)” value in experiment [9] is “Active”. For the same compound, in [10], the “Raf1 downregulation (active/not active)” value was “Active”. Further, in experiment [11], the outcome was inactive. In the experiment listed under Homo sapiens [6], the remaining Hsp90alpha/Aha1 complex level worked out at 27%. Further, the outcome in the experiment filed under Rattus norvegicus was Active.
For `CO[C@@H]1[C@@H](O)[C@@H](O)[C@H](Oc2ccc3cc(NC(=O)C4CC4)c(=O)oc3c2C)OC1(C)C`, the results for the IC50 (in the experiment on SK-BR-3; in experiment [1]) were 517 µM and over 500 µM, respectively. The fold change (FC) in [2] came out at 3.7. The inhibition result in [3], in experiment [4] and in experiment [5] was “inactive” throughout. Further, the remaining Hsp90alpha/Aha1 complex level in the experiment filed under Homo sapiens [6] turned out to be 68%. Also, in the experiment filed under Rattus norvegicus, the result was Active.
On to `CCCC(=O)Nc1cc2ccc(O[C@@H]3OC(C)(C)[C@H](OC)[C@@H](O)[C@H]3O)c(C)c2oc1=O`, for which the values for the concentration for half-maximal inhibition (IC50) (in the experiment with SK-BR-3; in experiment [1]) were 313 µM and 466 µM, respectively. The result (in experiment [14]; in the experiment filed under Rattus norvegicus) was Active. Besides, the inhibition entry in experiment [8], in [3], in experiment [4] and in [5] was “inactive” in each case. For the same compound, the fold change (FC) in [2] was determined as 1.1. For the same compound, in the experiment listed under Homo sapiens [6], the remaining Hsp90alpha/Aha1 complex level stood at 100%.
As to `CCC(=O)Nc1cc2ccc(O[C@@H]3OC(C)(C)[C@H](OC)[C@@H](O)[C@H]3O)c(C)c2oc1=O`, the half-inhibitory concentration (IC50) with SK-BR-3 was 643 µM; in experiment [1], 504 µM. Further, the outcome (in experiment [14]; in the experiment listed under Rattus norvegicus) was Active. Further, the inhibition result in experiment [8], in [3], in experiment [4] and in [5] was “inactive” each time. Also, in experiment [2], the fold change (FC) was determined as 1.2. Also, the remaining Hsp90alpha/Aha1 complex level in the experiment listed under Homo sapiens [6] is 86%.
